Experiments:
Format in all cases: functional
[1] = tested on: Mythimna separata; assay: Larvicidal activity against Mythimna separata (Oriental armyworm) in compound treated corn leaves at 25 mg/L at 25 +/- 1 degC measured after 4 days
[2] = tested on: Mythimna separata; assay: (§1) Larvicidal activity against Mythimna separata (Oriental armyworm) in compound treated corn leaves at […] at 25 +/- 1 degC measured after 4 days
[3] = tested on: Mythimna separata; assay: Larvicidal activity against Mythimna separata (Oriental armyworm) in compound treated corn leaves at 50 mg/L at 25 +/- 1 degC measured after 4 days
Procedure, shortened: (§2)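 Foliar-application assay on laboratory-reared Oriental armyworm (Mythimna (Pseudaletia) separata), run at 25 ± 1 °C. Larvae were scored dead or alive, and mortality was corrected by Abbott's formula on a 0–100% scale, where 0 = no activity and 100 = total kill. Bioassays were repeated as statistics required.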

[4] = tested on: Mythimna separata; assay: Larvicidal activity against Mythimna separata (Oriental armyworm) in compound treated corn leaves at 5 mg/L at 25 +/- 1 degC measured after 4 days
[5] = tested on: Mythimna separata; assay: Larvicidal activity against Mythimna separata (Oriental armyworm) in compound treated corn leaves at 100 mg/L at 25 +/- 1 degC measured after 4 days
[6] = tested on: Mythimna separata; assay: Larvicidal activity against Mythimna separata (Oriental armyworm ) in compound treated corn leaves at 0.5 mg/L at 25 +/- 1 degC measured after 4 days; procedure, shortened: as §2
[7] = tested on: Mythimna separata; assay: Larvicidal activity against Mythimna separata (Oriental armyworm) in compound treated corn leaves at 1 mg/L at 25 +/- 1 degC measured after 4 days; procedure, shortened: as §2
[8] = tested on: Mythimna separata; assay: as §1; remark: listed apart in the source
[9] = tested on: Mythimna separata; assay: Larvicidal activity against Mythimna separata (Oriental armyworm) in compound treated corn leaves at 10 mg/L at 25 +/- 1 degC measured after 4 days

SMILES	Activity [1] [%]	Activity [2] [%]	Activity [3] [%]	Activity [4] [%]	Activity [5] [%]	Activity [6] [%]	Activity [7] [%]	Activity [8] [%]	Activity [9] [%]
O=C(NC(=O)c1c(F)cccc1F)Nc1ccc(Cl)cc1 [DIFLUBENZURON]	100	45	100	100	0	100	100	100	100
CNC(=O)ON=C(C)SC [METHOMYL]	–	–	–	62	100	–	–	0	100
Cc1cccc(OC(=O)N(C)SN(C(=O)NC(=O)c2c(F)cccc2F)c2ccc(C(F)(F)F)cc2)c1 [Penfluron-S-MTMC]	100	15	100	100	–	95	100	100	100
O=C(NC(=O)c1ccccc1Cl)Nc1ccc(OC(F)(F)F)cc1 [TRIFLUMURON]	100	20	100	100	0	40	95	100	100

Reference: ChEMBL document CHEMBL3045515, “Insecticidal benzoylphenylurea-S-carbamate: a new propesticide with two effects of both benzoylphenylureas and carbamates” (2007)
